An excerpt weighted towards active compounds, which were near 3.4% of everything screened.
M1 antag: antagonists of human M1 muscarinic receptor. CHO-K1 hM1, Fluo-8 calcium fluorescence, ACh EC80 antagonist. 360,000 compounds, 1.3% hits. inhibition, % at 3 µM;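 active = percent inhibition above its own plate's cutoff, namely the mean of that plate's compound wells plus 3 SD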;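 also: peak over basal fluorescence ratio during 140 s after agonist addition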
Target sequence (P11229 whole entry, looked up): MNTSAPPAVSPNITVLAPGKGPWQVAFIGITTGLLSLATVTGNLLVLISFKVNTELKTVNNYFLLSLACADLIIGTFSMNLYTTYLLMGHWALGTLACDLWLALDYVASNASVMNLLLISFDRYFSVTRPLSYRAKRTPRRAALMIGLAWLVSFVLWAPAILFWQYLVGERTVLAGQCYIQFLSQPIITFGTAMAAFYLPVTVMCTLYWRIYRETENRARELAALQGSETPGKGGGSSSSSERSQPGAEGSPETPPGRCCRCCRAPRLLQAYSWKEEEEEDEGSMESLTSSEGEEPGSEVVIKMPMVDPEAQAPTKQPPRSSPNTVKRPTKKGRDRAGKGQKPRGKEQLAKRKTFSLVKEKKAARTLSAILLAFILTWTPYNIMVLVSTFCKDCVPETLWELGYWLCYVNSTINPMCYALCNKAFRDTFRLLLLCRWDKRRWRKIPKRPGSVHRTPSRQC
M1 ag: agonists of human M1 muscarinic receptor | activation, % at 3 µM | CHO-K1 hM1, Fluo-8 calcium fluorescence, agonist mode; 0% DMSO, 100% acetylcholine EC100 | 360,000 compounds, 0.33% hits;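 active = activation above the run's mean compound activation plus 3 SD, cut at about 16% in these data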;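 also: peak over basal fluorescence ratio within a 140 s kinetic read after compound addition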
TAAR1 antagonist: human TAAR1 antagonism; Q96RJ0; CHO RD-HGA16 TAAR1, Fluo-8 calcium fluorescence, antagonist; inhibition, % at 3 µM; 360,000 compounds, 1.5% hits;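 active = inhibition above a per-plate cutoff, the mean inhibition of test compounds on that plate plus 3 SD, cut at about 49% in these data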
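Test system: CHO RD-HGA16 cells bearing hTAAR1 | Reagent: β-PEA, EC80 | Compound dosing: 3 µM, single point | Schedule: Dye loading 75 min at 37 °C, then 30 min room temperature | Signal: Calcium fluorescence with Fluo-8 | Evaluation: Percent inhibition of PEA-evoked calcium signal, max/basal emission ratio | Control set: DMSO-only wells and EC80 β-PEA-stimulated wells | Repeats: Singlicate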
M1 PAM: positive allosteric modulators of human M1 muscarinic receptor. 360,000 compounds, 0.088% hits. CHO-K1 hM1, Fluo-8 calcium fluorescence, ACh EC20; 0% = ACh EC20, 100% = maximal ACh. AID 588819. activation, % at 3 µM. P11229; in the data active = activation above about 19%, passing the limit was not always enough
TAAR1 agonist: human TAAR1 agonism | CHO RD-HGA16 TAAR1, Fluo-8 calcium fluorescence; vehicle wells 0%, saturating PEA agonist 100% | activation, % at 3 µM | AID 624467 | 360,000 compounds, 0.99% hits | Q96RJ0;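 active = activation above the mean activation of all test compounds in the run plus 3 SD, cut at about 38% in these data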
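Assay system: CHO-derived RD-HGA16 cells with stable Gα16 and human TAAR1; timing: 17-24 h seeding, 75 min 37 °C dye, 30 min RT; read-out: % activation from peak over basal fluorescence ratio, DMSO-to-PEA scaled; measured by: kinetic Fluo-8 calcium fluorescence; benchmarks: low control DMSO, high control PEA (EC100); doses: 3 µM single concentration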
TAAR1 nonsel count: nonselective antagonist in TAAR1 antagonist counter-screen. shares compounds with TAAR1 antagonist. counterscreen cell line, calcium fluorescence, antagonist mode. inhibition, % at 3 µM. 2,400 compounds, 77% hits. AID 651780; in the data active = inhibition above about 22%;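 also: CHO-Ga16 host cells stimulated with ATP at an EC80 level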
TAAR1 antag conf: confirmation of human TAAR1 antagonists | 2,400 compounds, 40% hits | TAAR1-expressing cells, fluorescence antagonist read-out | inhibition, % at 3 µM | shares compounds with TAAR1 antagonist | AID 651785; in the data active = inhibition above about 49%;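 also: CHO-Ga16 host cells challenged with agonist PEA near its EC80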
Ga16 nonsel ag: nonselective Ga16 agonist in TAAR1 antagonist counter-screen. shares compounds with TAAR1 antagonist. Ga16-expressing cells, calcium fluorescence, agonist counterscreen. activation, % at 3 µM. 2,400 compounds, 18% hits. AID 651953; in the data active = activation above about 12%
TAAR1 ag counter: activates human TAAR1 in antagonist counter-screen; shares compounds with TAAR1 antagonist; hTAAR1 cell line, fluorescence activation, agonist mode; activation, % at 3 µM; 2,400 compounds, 2% hits; AID 651955; in the data active = activation above about 37%;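 also: CHO cells stably expressing TAAR1 with calcium dye readout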
Each line names hits and unclear results; the compound was inactive in the other large screens (follow-up assays come after a bar, where shown).

COc1ccc(OC)c(CN2C(=O)CCC2(C)c2nnnn2-c2c(C)cccc2C)c1 (stereo unspecified)	none (no result: M1 antag, M1 ag, M1 PAM)
COc1ccc(Cl)cc1NC(=O)CN(C)C(=O)c1cn(-c2ccccc2)nc1-c1cccnc1	TAAR1 antagonist 58 | TAAR1 nonsel count 33 | TAAR1 antag conf inactive | Ga16 nonsel ag inactive | TAAR1 ag counter inactive
CC(O)(c1cccc(F)c1)c1nc(-c2cc(F)cc(F)c2)cs1 (stereo unspecified)	none
COc1cc(C(=O)Nc2cccc(-c3nnc(-c4ccco4)o3)c2)ccc1OC(C)=O	TAAR1 antagonist 64 | TAAR1 nonsel count 26 | TAAR1 antag conf inactive | Ga16 nonsel ag inactive | TAAR1 ag counter inactive
O=C(COC(=O)Cc1c(Cl)cccc1Cl)Nc1ccccc1-c1ccccc1	TAAR1 antagonist 62 | TAAR1 nonsel count 22 | TAAR1 antag conf 52 | Ga16 nonsel ag inactive | TAAR1 ag counter inactive
O=C(NCCN1C(=O)S/C(=C\c2ccc(F)cc2)C1=O)c1cccc(S(=O)(=O)N2CCOCC2)c1	TAAR1 antagonist 70 | TAAR1 nonsel count 43 | TAAR1 antag conf 60 | Ga16 nonsel ag 15 | TAAR1 ag counter inactive
Fc1ccccc1COc1ccc(Br)cc1CNCc1ccncc1	TAAR1 antagonist 75 | TAAR1 nonsel count 40 | TAAR1 antag conf 62 | Ga16 nonsel ag 12 | TAAR1 ag counter inactive
CC(C)(C)OC(=O)N1CCC(C(=O)Nc2cccc(C(=O)NCCCCc3ccccc3)c2)CC1	TAAR1 antagonist 66 | TAAR1 nonsel count 37 | TAAR1 antag conf inactive | Ga16 nonsel ag 13 | TAAR1 ag counter inactive
COc1ccccc1-c1cc(NC(C)=O)c2ncc(-c3cccc(C(F)(F)F)c3)n2c1	TAAR1 antagonist 59 | TAAR1 nonsel count 32 | TAAR1 antag conf 51 | Ga16 nonsel ag inactive | TAAR1 ag counter inactive
COC(=O)C(C(=O)OC)c1ccccc1NS(=O)(=O)c1c(C)cc(C)cc1C	none (no result: M1 antag, M1 ag, M1 PAM)
CCc1ccc(NC(=O)Cn2nnc(C(=O)NCc3ccco3)c2N)cc1	none
CCOC(=O)c1c(NC(=O)COc2ccccc2C#N)sc2c1CC(C)(C)NC2(C)C	TAAR1 antagonist 74 | TAAR1 nonsel count 28 | TAAR1 antag conf inactive | Ga16 nonsel ag 14 | TAAR1 ag counter inactive
O=C(NCc1ccccc1)[C@@H]1CCCN1C(=O)[C@H]1CCCN1C(=O)c1cccc2ccccc12	none (no result: M1 antag, M1 ag, M1 PAM)
CCCS(=O)(=O)c1c(S(=O)(=O)CCC)c2c3ccccc3ccn2c1C(=O)OC	TAAR1 antagonist 49 | TAAR1 nonsel count inactive | TAAR1 antag conf inactive | Ga16 nonsel ag inactive | TAAR1 ag counter inactive
CCOc1ccc(OCCCC(=O)N2CCN(S(=O)(=O)c3ccccc3C#N)CC2)cc1	TAAR1 antagonist 60 | TAAR1 nonsel count inactive | TAAR1 antag conf inactive | Ga16 nonsel ag inactive | TAAR1 ag counter inactive
O=C(/C=C/c1ccccc1)Nc1cccc(C(=O)NCCc2ccccc2)c1	TAAR1 antagonist 68 | TAAR1 nonsel count 37 | TAAR1 antag conf 57 | Ga16 nonsel ag inactive | TAAR1 ag counter inactive
Cc1ccc(C)c(CC(=O)N2CCCC(c3cc(C(=O)NCc4cccnc4)no3)C2)c1 (stereo unspecified)	none
COc1ccc(-c2cc(NC(C)=O)c3ncc(-c4ccccc4)n3c2)c(OC)c1	TAAR1 antagonist 68 | TAAR1 nonsel count 26 | TAAR1 antag conf inactive | Ga16 nonsel ag inactive | TAAR1 ag counter inactive
COc1cc(/C=C2\CCC/C(=C\c3ccc(O)c(OC)c3)C2=O)ccc1O	TAAR1 antagonist 53 | TAAR1 nonsel count 35 | TAAR1 antag conf inactive | Ga16 nonsel ag inactive | TAAR1 ag counter inactive
COc1cc(/C=N/NC(=O)CSc2cc(C)c(Br)cc2C)ccc1O	TAAR1 antagonist 66 | TAAR1 nonsel count 38 | TAAR1 antag conf 59 | Ga16 nonsel ag 13 | TAAR1 ag counter inactive
COc1cccc(NC(=O)CN(C)C(=O)c2cc(-c3ccc(F)cc3)nc3ccccc23)c1	M1 antag 27, TAAR1 antagonist 75 | TAAR1 nonsel count 40 | TAAR1 antag conf 60 | Ga16 nonsel ag inactive | TAAR1 ag counter inactive
CC(C)C[C@H]1CN([C@@H](Cc2ccccc2)CN2CCC[C@H]2CN2C(=O)C(=O)NC[C@@H]2Cc2ccccc2)C(=O)C(=O)N1CC1CCCCCC1	none (no result: M1 antag, M1 ag, M1 PAM)
COC(=O)C[C@H]1CC[C@@H](NS(=O)(=O)c2ccccc2)[C@@H](CO)O1	none (no result: M1 antag, M1 ag, M1 PAM)
CCOC(=O)C1=CN(Cc2cccc(-c3ccc(Cl)nc3)c2)S(=O)(=O)N(C)C1C (stereo unspecified)	TAAR1 antagonist 62.6 | TAAR1 nonsel count inactive | TAAR1 antag conf inactive | Ga16 nonsel ag inactive | TAAR1 ag counter inactive
COc1ccc(Cc2noc(CN3CCN(C4CCc5ccccc5C4)CC3)n2)cc1OC (stereo unspecified)	none
CC(=O)c1c(C)[nH]c(C(=O)CN2C(=O)NC(C)(c3ccc4c(c3)OCO4)C2=O)c1C (stereo unspecified)	none
COc1ccc(-c2coc3c(C(=O)Nc4ccc(OC)nc4)cccc23)c(C)c1	none
COc1cc(C#Cc2c(-c3cncn3C)n(C)c3ccc(-c4cnc(OC)nc4)cc23)cc(OC)c1	TAAR1 antagonist 73 | TAAR1 nonsel count 35 | TAAR1 antag conf 52 | Ga16 nonsel ag inactive | TAAR1 ag counter inactive
C[C@@H]1ON(C)[C@H]2C[C@H]3c4[nH]c5c(-c6ccc(Cl)cc6)cccc5c4CCN3C(=O)[C@@H]12	none (no result: M1 antag, M1 ag, M1 PAM)
Cc1ccc(C2OCC3(CO2)COC(c2ccc(C)cc2)OC3)cc1 (stereo unspecified)	none
C=CCOC(=O)C1=C[C@H](c2cn(C(C)=O)c3ccccc23)C[C@H](OCc2ccc(CO)cc2)O1	TAAR1 antagonist 75 | TAAR1 nonsel count 38 | TAAR1 antag conf 52 | Ga16 nonsel ag inactive | TAAR1 ag counter inactive
O=C(Nc1nc(-c2ccccn2)cs1)C1COc2ccccc2O1 (stereo unspecified)	TAAR1 antagonist 105 | TAAR1 nonsel count 22 | TAAR1 antag conf inactive | Ga16 nonsel ag inactive | TAAR1 ag counter inactive
COc1ccccc1CCn1cnc(-c2ccccc2)c1CC(C)C	TAAR1 antagonist 55.9 (no result: M1 antag, M1 ag, M1 PAM) | TAAR1 nonsel count 41.5 | TAAR1 antag conf 49.1 | Ga16 nonsel ag 12.4 | TAAR1 ag counter inactive
c1ccc(-c2ccc3c(n2)CCCN3Cc2ccccn2)cc1	none (no result: M1 antag, M1 ag, M1 PAM)
O=C(CCc1c[nH]c2ccccc12)Nc1ccc(Nc2cccnc2)c(Br)c1	TAAR1 antagonist 71 (no result: M1 antag, M1 ag, M1 PAM) | TAAR1 nonsel count 31 | TAAR1 antag conf inactive | Ga16 nonsel ag inactive | TAAR1 ag counter inactive

Compound activity as filed in PubChem.
